Screening results (PubChem BioAssay)
CHRM5 PAM = human M5 muscarinic receptor positive allosteric modulators, primary screen, CHO-K1 cells, Fluo-8 calcium fluorescence; activation, % at 3 µM; AID 624038, 2012; actives 0.3% (n = 360,000); CHO-K1 hM5, ACh EC20 PAM; 0% = ACh EC20, 100% = ACh EC100;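 active = activation above the run cutoff, the mean activation of all test compounds plus 3 SD, cut at about 18% in these data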
Target sequence (P08912 whole entry, looked up): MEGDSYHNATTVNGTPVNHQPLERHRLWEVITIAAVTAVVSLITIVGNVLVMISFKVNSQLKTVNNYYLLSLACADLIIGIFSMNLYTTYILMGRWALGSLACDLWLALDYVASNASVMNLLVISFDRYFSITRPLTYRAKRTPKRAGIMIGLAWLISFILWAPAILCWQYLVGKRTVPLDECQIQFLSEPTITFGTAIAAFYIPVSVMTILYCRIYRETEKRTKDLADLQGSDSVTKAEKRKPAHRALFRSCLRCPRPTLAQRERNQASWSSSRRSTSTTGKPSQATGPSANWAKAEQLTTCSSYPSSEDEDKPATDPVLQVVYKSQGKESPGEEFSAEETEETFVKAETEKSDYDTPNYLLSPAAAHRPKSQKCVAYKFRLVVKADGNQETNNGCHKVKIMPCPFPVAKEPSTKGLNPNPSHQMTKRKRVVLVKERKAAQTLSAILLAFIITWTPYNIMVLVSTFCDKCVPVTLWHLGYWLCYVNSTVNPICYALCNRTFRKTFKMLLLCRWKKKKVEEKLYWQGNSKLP
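Measured by: Fluo-8 calcium fluorescence; material: human M5 receptor in CHO-K1 cells; schedule: Post-acetylcholine fluorescence recording 140 s; benchmarks: low control EC20 acetylcholine (0%), high control EC100 acetylcholine (100%); read-out: Max/basal fluorescence ratio as % of EC20–EC100 ACh window; compound: single dose, 3 µM nominal final test concentration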
M4 ag = human M4 muscarinic receptor agonists, primary screen, CHO-K1 cells, Fluo-8 calcium fluorescence | activation, % at 3 µM | CHO-K1 hM4/Gqi5; vehicle 0%, full acetylcholine response 100% | AID 624127, 2012 | actives 0.14% (n = 360,000);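 active = activation above the run mean over all test wells plus 3 SD, cut at about 32% in these data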;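 note: peak over basal fluorescence ratio per well then scaled between controls; 0% = DMSO wells and 100% = acetylcholine at EC100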
M5 ag = human M5 muscarinic receptor agonists, primary screen, CHO-K1 cells, Fluo-8 calcium fluorescence | CHO-K1 hM5 cells; 0% DMSO wells, 100% maximal acetylcholine response | activation, % at 3 µM | AID 624037, 2012 | actives 0.19% (n = 360,000);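 active = activation above the run's mean over test compounds plus 3 SD, cut at about 23% in these data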;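 note: signal is peak over basal fluorescence ratio across the kinetic read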
M5 antag = human M5 muscarinic receptor antagonists, primary screen, CHO cells, Fluo-8 calcium fluorescence; Muscarinic acetylcholine receptor M5 (Homo sapiens), P08912; CHO-hM5 cells, ACh EC80; actives 0.59% (n = 360,000); inhibition, % at 3 µM;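 active = inhibition above a per-plate cutoff, the mean of that plate's test compounds plus 3 SD, cut at about 27% in these data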;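 note: 0% = acetylcholine EC80 with DMSO and 100% = DMSO without agonist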
CHRM4 PAM = human M4 muscarinic receptor positive allosteric modulators, primary screen, CHO-K1 cells, Fluo-8 calcium fluorescence. actives 0.4% (n = 360,000). CHO-K1 hM4/Gqi5, ACh EC20; 0% = ACh EC20, 100% = maximal ACh. activation, % at 3 µM;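 active = activation above its plate's cutoff, the mean activation of sample wells plus 3 SD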
CHRM4 antagonist = human M4 muscarinic receptor antagonists, primary screen, CHO cells, Fluo-8 calcium fluorescence; CHO-hM4 cells, ACh EC80; inhibition, % at 3 µM; Muscarinic acetylcholine receptor M4 (Homo sapiens), P08173; actives 0.73% (n = 360,000);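 active = inhibition above its plate's cutoff, the mean inhibition of sample wells plus 3 SD, cut at about 27% in these data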;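 note: 0% = acetylcholine EC80 with DMSO and 100% = DMSO without agonist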
Numbers without * were called inactive. Hits are enriched below; roughly 1.9% of the tested compounds scored in any of these assays.

SMILES	CHRM5 PAM	M4 ag	M5 ag	M5 antag	CHRM4 PAM	CHRM4 antagonist
CN1C(=O)C(C)(C)c2cc(S(=O)(=O)NCCc3ccc(Cl)cc3)ccc21	-6.1	1.8	0.2	-0.3	-0.8	-5.7
CNc1nc(NCc2ccc(C)cc2C)c2sccc2n1	-7.5	7.0	4.8	12.0	-5.8	0.7
CCn1c(SCC(=O)c2cc(OC)ccc2OC)nnc1-c1ccncc1	4.1	-1.1	1.7	0.9	2.0	9.9
Cc1nn(-c2cc(N3CCNCC3)ccc2[N+](=O)[O-])c(=O)c2ccccc12	19.0*	0.7	-6.9	-3.7	2.4	-0.1
CCN(CC)c1ccc(/C=C(\C#N)C(N)=O)cc1	1.3	2.0	-4.0	0.4	-2.8	-4.7
Cn1cccc1C(=O)C(=O)Nc1ccccc1	0.3	1.2	-2.0	4.3	2.5	0.0
O=C(NNC(=S)Nc1ccc(C(=O)O)c(O)c1)c1ccncc1	-0.2	2.1	2.9	4.4	8.1	-7.5
O=C(NCCCN1CCN(Cc2ccccc2)CC1)c1nnc(Cc2c(F)cccc2Cl)o1	5.2	0.5	-7.5	-6.8	-20.8	12.9
O=C(CN1CCCC1)N1c2ccccc2Sc2ccc(C(F)(F)F)cc21	-15.7	0.8	-11.7	98.8*	-22.2	95.1*
COc1ccccc1C(CNC(=O)c1cccc(S(=O)(=O)Nc2ccc(C)cc2)c1)N1CCCC1 (stereo unspecified)	-33.4	2.2	-10.4	27.5*	-9.3	19.0
O=C(COC(=O)C1CCC1)Nc1ccc(OC(F)F)cc1	0.8	0.6	-4.8	0.2	-3.6	-0.2
Cc1cc(OCC(=O)NCCc2ccc(Cl)cc2)c2c(C)cc(=O)oc2c1	19.0*	0.3	-0.6	-12.8	11.1	-14.6
CC(=O)c1ccc2c(c1)N(C)c1ccccc1S2	7.2	-1.2	-2.8	2.0	5.4	8.0
CC1=C(C)CS(=O)N(S(=O)(=O)c2ccc(Cl)cc2)C1 (stereo unspecified)	5.2	9.9	24.9*	3.1	-14.8	47.6*
CC(C)(C)c1ccc(S(=O)(=O)N2CCC(O)(c3ccc(Cl)cc3)CC2)cc1	-32.0	12.5	-16.5	30.3*	-52.7	19.3
CC(=O)c1ccc(NC(=S)NCc2ccc(Cl)cc2Cl)cc1	-25.3	17.9	8.0	29.2*	-18.4	17.7
CCN(CC)c1ccc(C(=O)N/N=C(\C)c2ccc(O)cc2)cc1	5.1	-0.3	-4.3	-3.6	3.3	4.9
CCN(C(=O)c1ccc(=O)[nH]c1)c1c(N)n(Cc2ccccc2)c(=O)[nH]c1=O	0.0	0.7	0.1	14.9	22.0*	5.4
CCN1CCN(CC(=O)Nc2ccc3c(c2)OCO3)C(=O)C1=O	-2.0	1.7	-1.4	-1.1	5.7	-36.3
O=C(NC1CCCCC1)c1nc(C2CCNCC2)oc1-c1ccccc1	2.1	7.1	-3.4	0.9	6.0	-17.2
O=C(Nc1ccccc1)C1CCCN(C(=O)c2ccc(Cl)cc2)C1 (stereo unspecified)	-0.4	3.8	5.5	-11.1	3.2	-10.7
O=C(Nc1cccc(C(F)(F)F)c1)Nc1ccc(N2CCCC2)c(S(=O)(=O)Nc2ccccc2Cl)c1	-14.4	4.6	-1.4	27.8*	-13.7	26.1
Cc1ccc(C)c(OCc2cc(C(=O)N(C)Cc3ccccn3)no2)c1	-2.9	2.7	-1.4	5.0	-1.1	0.1
Cc1cccc(N2C(=O)c3cccc4c(N(C)CCO)ccc(c34)C2=O)c1	-17.4	38.2*	42.1*	22.8	-24.6	21.3
